Data set [1] is described as follows: Screening of micelle elongation. It is filed as physicochemical. The following applies: T2 micelles. In short, it runs like this: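 Drug loaded into T2 micelles at polymer/drug w/w 10/0, 10/1, 10/2, 10/4 and 10/8. Particle size and size distribution followed over time by DLS. Polymer concentration (1.25–80 mg mL⁻¹), temperature (4, 25, 37 °C) and NaCl (up to ≈4%) also varied. Each formulation scored as spherical, sphere+worm mix, worm, or precipitate.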

Data set [2] can be described thus: Maximal drug solubilization in POx micelles. In kind it is physicochemical.
Data set [3] has as its system BRCA1-mutant human breast carcinoma xenograft MDA-MB-436. Nature of the data set: Tumor inhibition, MDA-MB-436 xenograft. The following applies: 20 mg kg^−1 IV, twice a week, six injections. In kind it is in vivo, athymic nude mice.

With `CC1(C)CCC(c2ccc(Cl)cc2)=C(CN2CCN(c3ccc(C(=O)NS(=O)(=O)c4ccc(N[C@H](CCN5CCOCC5)CSc5ccccc5)c(S(=O)(=O)C(F)(F)F)c4)cc3)CC2)C1` [ABT-263], in data set [1], the “mass fraction of drug that inhibited elongation” value is reported as at most 10%. For the same compound, the maximal solubilization came out at 4 mg/mL in data set [2] (in T2 micelles) and 8 mg/mL in data set [2] (in T3 micelles).
Turning to `O=C(c1cc(Cc2n[nH]c(=O)c3ccccc23)ccc1F)N1CCN(C(=O)C2CC2)CC1` [Olaparib], the “antitumor activity (tumor growth inhibition)” value in data set [3] is “neither the blank spherical micelles nor the free olaparib (20 mg kg^−1) displayed inhibition of the tumor growth”.
`CC(=O)O[C@H]1C(=O)[C@@]2(C)[C@H]([C@H](OC(=O)c3ccccc3)[C@]3(O)C[C@H](OC(=O)[C@H](O)[C@@H](NC(=O)c4ccccc4)c4ccccc4)C(C)=C1C3(C)C)[C@]1(OC(C)=O)CO[C@@H]1C[C@@H]2O` [Paclitaxel]: the “mass fraction of drug that inhibited elongation” value in data set [1] is on record as at most 10%.
On to `CS(=O)(=O)c1ccc(C(=O)Nc2ccc(Cl)c(-c3ccccn3)c2)c(Cl)c1` [Vismodegib], for which the “mass fraction of drug that inhibited elongation” value in data set [1] was at most 10%. The values for the maximal solubilization in data set [2] (in T2 micelles) and in data set [2] (in T3 micelles) were 4 mg/mL and 8 mg/mL, respectively.

Source of the values: PMC10328739 (Small (Weinheim an der Bergstrasse, Germany), 2021).
